Experimental data gathered from unrelated publications.
Compare with care: the assays were run in different laboratories.
Target: Casein kinase I isoform alpha (CSNK1A1, Homo sapiens, UniProt P48729)

SMILES	test	setting	remaining binding [%]
C=CC(=O)N1CCC(C(=O)NCC(=O)N2CCN(c3nc(-c4cnc(N)nc4C(F)F)nc(N4CCOCC4)n3)CC2)CC1	binding, competition with immobilised ligand	1 µM	89
Cc1cc(C)c(-n2ccn3nc(-c4cccnc4)cc23)cc1NC(=O)c1cc(C#N)cc(S(F)(F)(F)(F)F)c1	cell-free assay, competition with immobilised ligand	0.1 µM	67
CN(C)c1ncc(F)c(-c2cnn3ncccc23)n1	binding	1 µM	98
O=C(NCCCN1CCOCC1)c1ccc(Nc2nccc(-c3cc4ccccc4s3)n2)cc1	binding, competition with immobilised ligand	1 µM	74
F[C@@H]1CCN(c2nccc(-c3cnn4ncccc34)n2)C1	binding	1 µM	90
CNC(=O)[C@@H]1CC[C@@H](n2c(-c3ccc4cnccc4c3)nc3ccc(C(=O)NCc4cccc(C(N)=O)c4)cc32)C1	binding, competition with immobilised ligand	1 µM	99
COc1ccnn2ncc(-c3ccnc(N(C)C)n3)c12	binding	1 µM	55
O=C(NCC1CCOCC1)c1n[nH]cc1NC(=O)c1c(F)cccc1F	binding, competition with immobilised ligand	1 µM	77
Nc1ncc2c(n1)-c1c([nH]c3ccc(C#CC4CC4)cc13)CCCC2	binding, competition with immobilised ligand	1 µM	93
O=C(NCCCN1CCOCC1)c1ccc(Nc2ncc(Cl)c(-c3ccc(Cl)s3)n2)cc1	binding, competition with immobilised ligand	1 µM	100
CNCc1ccccc1-c1csc([C@H](C)Nc2nc(C)nc3cc(OC)c(OC)cc23)c1	cell-free assay, competition with immobilised ligand	1 µM	74
N[C@@H]1CCN(c2nccc(-c3cnn4ncccc34)n2)C1	binding	1 µM	12
O=C(N1CCS(=O)(=O)CC1)N1C[C@H](c2ccc(OC(F)(F)F)cc2)C[C@H](c2nc(C3CC3)no2)C1	cell-free assay, competition with immobilised ligand	1 µM	100
C[C@H]1CCN(c2nccc(-c3cnn4ncccc34)n2)C1	binding	1 µM	47
C[C@@H](c1ccc(-n2cnc3c(N)ncnc32)cc1)N1CCc2nn(C)c(Cc3ccccc3)c2C1=O	binding, competition with immobilised ligand	0.1 µM	87
CN(C)c1nccc(-c2cnn3ncccc23)n1	binding	1 µM	60
O=C(NC[C@@H]1[C@H]2CN(C(=O)OCc3cc(C(F)(F)F)cc(C(F)(F)F)c3)C[C@@H]12)c1ccc2[nH]nnc2c1	cell-free assay, competition with immobilised ligand	1 µM	100
Cc1cnc(Nc2ccc(C(=O)N3CCC(N4CCCC4)CC3)cc2)nc1-c1cc2ccccc2s1	binding, competition with immobilised ligand	1 µM	60
CS(=O)(=O)N1CCCC(NC(=O)[C@H](CCC2CCCCC2)NC(=O)c2ccc(CNc3ncnc4c3nnn4-c3ccccc3)cc2)C1 (stereo partly shown)	cell-free assay, competition with immobilised ligand	0.1 µM	99
COc1cnc(Nc2cccc(S(N)(=O)=O)c2)nc1N1CCN(c2ccccc2)C(=O)C1	binding, competition with immobilised ligand	1 µM	93
CN(C)c1nccc(-c2cnc3ncccn23)n1	binding	1 µM	36
CCCCN(CCCC)C(=O)CN1C[C@H](c2cc(OC)c3c(c2)OCO3)[C@@H](C(=O)O)[C@@H]1CC(C)(C)CCC	cell-free assay, competition with immobilised ligand	1 µM	98.1
